Assay results reported in ChEMBL document CHEMBL1154191, “Evaluation of spirocyclic 3-(3-fluoropropyl)-2-benzofurans as sigma1 receptor ligands for neuroimaging with positron emission tomography” (J Med Chem, 2009).

Columns and labels:
Pancreas [1] = assay: Biodistribution in CD1 mouse pancreas assessed per gram of wet tissue at 400 to 600 kBq, iv after 60 mins post-injection by gamma counting in presence of 1 mg/kg, ip sigma 1/sigma 2 receptor antagonist haloperidol treated before compound addition; assay type: organism-based; design: route intravenous; conditions: in vivo, 1 h
Procedure, shortened: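 They were killed at 60 min pi, and organs were weighed and γ-counted as % ID/g wet tissue. Comparison with controls used Student's t test (independent, two-tailed).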

Intestine [2] = assay: Biodistribution in CD1 mouse intestine assessed per gram of wet tissue at 400 to 600 kBq, iv after 60 mins post-injection by gamma counting; assay type: ADME, organism-based; conditions: in vivo, 1 h
Procedure, shortened: (§1)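 Female CD-1 mice (~8-12 weeks, 20-28 g) were fasted 24 h with free water. Conscious mice got 400-600 kBq [¹⁸F] tracer in saline by tail vein. At 5, 30, 60 or 120 min (n=4-5 per time) they were anesthetized, blood and urine sampled, then killed by cervical dislocation. Organs were weighed and γ-counted, giving % ID/g wet tissue.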

Blood [3] = assay: Biodistribution in CD1 mouse blood assessed per gram of wet tissue at 400 to 600 kBq, iv after 120 minspost-injection by gamma counting; assay type: ADME, organism-based; conditions: in vivo, 2 h; procedure, shortened: as §1
Spleen = assay: Biodistribution in CD1 mouse spleen assessed per gram of wet tissue at 400 to 600 kBq, iv after 120 mins post-injection by gamma counting; assay type: ADME, organism-based; conditions: in vivo, 2 h
Procedure, shortened: (§2)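 Female CD-1 mice (~8-12 weeks, 20-28 g), habituated ≥48 h and fasted 24 h with water available. The [18F] tracer (>150 GBq/μmol at end of synthesis) was given in 200 μL saline into the tail vein of conscious animals. At each time point, n=4-5, mice were anaesthetised, blood and urine sampled, then killed by cervical dislocation. Organs were weighed and γ-counted, and values calculated as % ID/g wet tissue.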

Intestine [4] = assay: Biodistribution in CD1 mouse intestine assessed per gram of wet tissue at 400 to 600 kBq, iv after 5 mins post-injection by gamma counting; assay type: ADME, organism-based; conditions: in vivo; procedure, shortened: as §1
[5] = Metabolic stability in CD1 mouse plasma at 200 to 300 MBq, iv after 60 mins post-injection by supelcosil C18 HPLC and TLC-radiochromatography; assay type: ADME, organism-based; conditions: read-out: Stability
Procedure, shortened: (§3)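 Mice received 200-300 MBq [18F] tracer in 200 μL 0.9% saline via the tail vein, and samples were taken at 45 and 60 min (n=2 per time). Plasma was obtained by centrifugation (2000g, 4 °C, 10 min); brain and liver were homogenised in ice-cold 50 mM TRIS-HCl pH 7.4. Samples were precipitated with ice-cold MeCN and centrifuged (4000g, 4 °C, 15 min), and supernatants were analysed by gradient radio-HPLC and radio-TLC, with HPLC fractions γ-counted.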

Liver = assay: Biodistribution in CD1 mouse liver assessed per gram of wet tissue at 400 to 600 kBq, iv after 30 mins post-injection by gamma counting; assay type: ADME, organism-based; conditions: in vivo, 0.5 h; procedure, shortened: as §2
Stomach = assay: Biodistribution in CD1 mouse stomach assessed per gram of wet tissue at 400 to 600 kBq, iv after 5 mins post-injection by gamma counting; assay type: ADME, organism-based; conditions: in vivo; procedure, shortened: as §2
Brain [6] = assay: Biodistribution in CD1 mouse brain assessed per gram of wet tissue at 400 to 600 kBq, iv after 120 mins post-injection by gamma counting; assay type: ADME, organism-based; conditions: in vivo, 2 h; procedure, shortened: as §1
Cerebellum = assay: Biodistribution in CD1 mouse cerebellum assessed per gram of wet tissue at 400 to 600 kBq, iv after 30 mins post-injection by gamma counting; assay type: ADME, organism-based; conditions: in vivo, 0.5 h; procedure, shortened: as §1
Muscle tissue = assay: Biodistribution in CD1 mouse muscle assessed per gram of wet tissue at 400 to 600 kBq, iv after 120 mins post-injection by gamma counting; assay type: ADME, organism-based; conditions: in vivo, 2 h; procedure, shortened: as §2
Pancreas [7] = assay: Biodistribution in CD1 mouse pancreas assessed per gram of wet tissue at 400 to 600 kBq, iv after 30 mins post-injection by gamma counting; assay type: ADME, organism-based; conditions: in vivo, 0.5 h; procedure, shortened: as §2
Femur = assay: Biodistribution in CD1 mouse femur assessed per gram of wet tissue per gram of wet tissue at 400 to 600 kBq, iv after 60 mins post-injection by gamma counting in presence of 1 mg/kg, ip sigma 1/sigma 2 receptor antagonist haloperidol treated before compound addition; assay type: organism-based; design: dose 1 mg/kg, route intravenous; conditions: in vivo, 1 h
Procedure, shortened: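 Blocking arm in fasted female CD-1 mice (n=5). […] Animals were killed at 60 min post-injection, and organs were weighed and γ-counted as % ID/g wet tissue. Percent change was taken against the 60 min control group, with two-tailed unpaired Student's t test.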

[8] = Ratio of drug level in cerebellum to plasma in CD1 mouse at 400 to 600 kBq, iv after 60 mins post-injection; assay type: ADME, organism-based
Procedure, shortened: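 Female CD-1 mice (~8-12 weeks, 20-28 g), fasted 24 h with free water; 400-600 kBq tracer in 200 μL saline by tail vein into conscious animals. Killed at set times pi (n=4-5 per time); blood and organs weighed, γ-counted, expressed as % ID/g wet tissue; ratio from cerebellum and plasma uptake.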

Brain [9] = assay: Biodistribution in CD1 mouse brain assessed per gram of wet tissue at 400 to 600 kBq, iv after 60 mins post-injection by gamma counting; assay type: ADME, organism-based; conditions: in vivo, 1 h; procedure, shortened: as §1
Heart [10] = assay: Biodistribution in CD1 mouse heart assessed per gram of wet tissue at 400 to 600 kBq, iv after 60 mins post-injection by gamma counting; assay type: ADME, organism-based; conditions: in vivo, 1 h; procedure, shortened: as §1
[11] = Biodistribution in CD1 mouse gonad assessed per gram of wet tissue at 400 to 600 kBq, iv after 30 mins post-injection by gamma counting; assay type: ADME, organism-based; conditions: in vivo, 0.5 h; procedure, shortened: as §1
Kidney [12] = assay: Biodistribution in CD1 mouse kidney assessed per gram of wet tissue at 400 to 600 kBq, iv after 120 mins post-injection by gamma counting; assay type: ADME, organism-based; conditions: in vivo, 2 h; procedure, shortened: as §1
[13] = Biodistribution in CD1 mouse thymus assessed per gram of wet tissue at 400 to 600 kBq, iv after 60 mins post-injection by gamma counting; assay type: ADME, organism-based; conditions: in vivo, 1 h; procedure, shortened: as §2
Pancreas [14] = assay: Biodistribution in CD1 mouse pancreas assessed per gram of wet tissue at 400 to 600 kBq, iv after 5 mins post-injection by gamma counting; assay type: ADME, organism-based; conditions: in vivo; procedure, shortened: as §2
Intestine [15] = assay: Biodistribution in CD1 mouse intestine assessed per gram of wet tissue at 400 to 600 kBq, iv after 120 mins post-injection by gamma counting; assay type: ADME, organism-based; conditions: in vivo, 2 h; procedure, shortened: as §1
Heart [16] = assay: Biodistribution in CD1 mouse heart assessed per gram of wet tissue at 400 to 600 kBq, iv after 120 mins post-injection by gamma counting; assay type: ADME, organism-based; conditions: in vivo, 2 h; procedure, shortened: as §1
[17] = Metabolic stability in CD1 mouse brain at 200 to 300 MBq, iv after 60 mins post-injection by supelcosil C18 HPLC and TLC-radiochromatography; assay type: ADME, organism-based; conditions: read-out: Stability; procedure, shortened: as §3
Blood [18] = assay: Biodistribution in CD1 mouse blood assessed per gram of wet tissue at 400 to 600 kBq, iv after 30 mins post-injection by gamma counting; assay type: ADME, organism-based; conditions: in vivo, 0.5 h; procedure, shortened: as §1
[19] = Drug uptake in CD1 mouse adrenal gland at 400 to 600 kBq, iv after 120 mins post-injection by gamma counting relative to initial uptake; assay type: ADME, organism-based; conditions: in vivo, 2 h
Procedure, shortened: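 Organ % ID/g was measured by γ-counting after tail-vein injection of 400-600 kBq [18F] tracer in saline to fasted female CD-1 mice (n=4-5 per time). The 120 min pi value is expressed relative to the initial (5 min pi) uptake.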

Kidney [20] = assay: Biodistribution in CD1 mouse kidney assessed per gram of wet tissue at 400 to 600 kBq, iv after 30 mins post-injection by gamma counting; assay type: ADME, organism-based; conditions: in vivo, 0.5 h; procedure, shortened: as §1
Heart [21] = assay: Biodistribution in CD1 mouse heart assessed per gram of wet tissue at 400 to 600 kBq, iv after 30 mins post-injection by gamma counting; assay type: ADME, organism-based; conditions: in vivo, 0.5 h; procedure, shortened: as §1

[18F]CCCC1OC2(CCN(Cc3ccccc3)CC2)c2ccccc21 (configuration not stated)
Drug uptake (Pancreas [1]): 3.05 %ID | Drug uptake (Intestine [2]): 6.59 %ID | Drug uptake (Blood [3]): 0.48 %ID | Drug uptake (Spleen): 4.65 %ID | Drug uptake (Intestine [4]): 4.35 %ID | remaining at 1 h [5]: > 85% | Drug uptake (Liver): 4.28 %ID | Drug uptake (Stomach): 3.39 %ID | Drug uptake (Brain [6]): 2.14 %ID | Drug uptake (Cerebellum): 3.71 %ID | Drug uptake (Muscle tissue): 0.97 %ID | Drug uptake (Pancreas [7]): 12.8 %ID | Drug uptake (Femur): 4.27 %ID | Kp at 1 h [8]: 5.75 | Drug uptake (Brain [9]): 2.27 %ID | Drug uptake (Heart [10]): 2.46 %ID | Drug uptake [11]: 4.11 %ID | Drug uptake (Kidney [12]): 3.68 %ID | Drug uptake [13]: 2.87 %ID | Drug uptake (Pancreas [14]): 8.76 %ID | Drug uptake (Intestine [15]): 9.03 %ID | Drug uptake (Heart [16]): 1.52 %ID | remaining at 1 h [17]: ≥ 95% | Drug uptake (Blood [18]): 0.56 %ID | Drug uptake [19]: > 70% | Drug uptake (Kidney [20]): 7.49 %ID | Drug uptake (Heart [21]): 3.75 %ID
